APP 5'UTR act: activates APP 5'UTR luciferase reporter | SH-SY5Y APP 5'UTR luciferase reporter, luminescence; zero percent = DMSO vehicle wells | hit rate 1% among 190,000 | activation, % at 2 µM;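 active means activation above a set limit, based on mean plus 3 SD of controls, cut at about 140% in these data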
STAT1 blocker: inhibitors of IFN-gamma induced STAT1 signaling. NIH 3T3 STAT1-luciferase reporter, luminescence. inhibition, % at 5.5 µM. hit rate 0.35% among 200,000. AID 920;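 active means inhibition above a set limit, the mean inhibition across all tested compounds plus 3 SD, cut at about 34% in these data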;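 further: 0% = IFN-gamma with DMSO and 100% = IFN-gamma with 300 µM nifuroxazide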
STAT3 inh: STAT3 signaling inhibition; U3A cells, IL-6 STAT3-luciferase reporter, luminescence; host cell line lacks STAT1; hit rate 0.89% among 190,000; inhibition, % at 5.5 µM; AID 862;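 active means inhibition above the mean inhibition across all screened compounds plus 3 SD, cut at about 44% in these data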;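 further: 0% = DMSO only wells and 100% = 100 µM nifuroxazide control wells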
NF-kB expr up: compounds increasing NF-kB expression in human neuronal cells. NF-kB reporter expression; active compounds read high. fold change at 12.5 µM. hit rate 1.6% among 190,000. AID 1239; in the data active means fold change above about 3.3
STAT3 activator: increases IL-6 driven STAT3 reporter signal; hit rate 0.91% among 190,000; activation (% of control), % at 5.6 µM; U3A cells, IL-6 STAT3-luciferase reporter, luminescence; 100% = signal with IL-6 EC80 alone;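 active means activation above the screen-wide mean of compound activation plus 3 SD, cut at about 130% in these data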;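 further: 0% = background luminescence of wells with medium and substrate only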
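System – human U3A cells carrying STAT3-luciferase construct · Probe or stimulus – Interleukin-6, 33 ng/mL · Schedule – compound 1 h, then IL-6 6 h at 37 °C · Signal – luminescence from STAT3-driven luciferase reporter · Evaluation – percent of IL-6-only median luminescence · Benchmarks – IL-6-only high control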
STAT1 activator: STAT1 signaling activation | NIH 3T3 STAT1-luciferase reporter, IFN-gamma, luminescence; 100% = IFN-gamma alone, no compound | activation (% of control), % at 5.5 µM | hit rate 2.6% among 200,000 | AID 932;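 active means activation above the screen-wide mean activation plus 3 SD, cut at about 130% in these data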;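 further: raw ratio to IFN-gamma control signal so 100% means no change and 0% no light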
Starred values were filed as active, the others as inactive; . = no result given. Only some compounds are listed: those with a hit (about 4.9% of all), similar ones and a draw of the others.

SMILES	APP 5'UTR act	STAT1 blocker	STAT3 inh	NF-kB expr up	STAT3 activator	STAT1 activator
CC1CC(C)(C)NC(=S)N1CCCC(=O)Nc1ccc2c(c1)OCCO2 (configuration not stated)	61	-42	10	1.2	97	137*
Cc1ccc2nc(-c3ccc(NC(=O)C(C)N4C(=O)c5ccccc5C4=O)cc3)sc2c1 (configuration not stated)	75	-46	14	1.7	87	141*
CC(C)c1nnc(NC(=O)c2cccs2)s1	.	-32	23	2.7	88	129*
C=CCN(CC=C)c1cnn(-c2nc3ccccc3[nH]2)c(=O)c1Cl	142*	-23	23	2.8	80	122
COCCN(CCOC)C(=O)c1cc2c(=O)n3ccccc3nc2s1	31	-8	-11	1.1	114	108
C1=Nc2ccccc2CN1c1ccccc1	19	-34	-12	2	110	130*
O=S(=O)(NC1c2cccc3cccc(c23)C1N1CCNCC1)c1ccc(Cl)cc1 (configuration not stated)	13	-9	-12	0.86	112	106
O=C(Nc1cc(C(F)(F)F)ccc1Cl)c1ccncc1	1	-6	17	0.83	88	105
O=C(NNC1CC(=O)N(c2ccc(Br)cc2)C1=O)c1ccccn1 (configuration not stated)	-13	-5	6	1.1	96	104
Cn1c(CCC(=O)OCC(=O)NCc2ccc3c(c2)OCO3)nc(=O)c2ccccc21	-2	0	8	1.2	97	100
CN(Cc1ccco1)C(=O)Cn1nc(-c2ccc(Cl)cc2)ccc1=O	-1	-7	8	0.94	102	104
Cc1cc(OC(=O)c2ccccc2Cl)cc(=O)n1C	11	35*	16	1.1	91	69
COc1cccc(C2c3[nH]c4ccccc4c3CCN2CCCn2cccn2)c1 (configuration not stated)	6	9	-31	.	132	90
CC1CCc2c(C(=O)Nc3nccs3)csc2C1 (configuration not stated)	60	-17	-8	4.1*	109	116
CC(=NC1CCCC1)c1c(C)[nH]n(-c2nc3ccccc3s2)c1=O	61	-45	14	0.98	93	142*
CC(=O)Nc1ccc(C(=O)OCCC(C)C)cc1	6	-32	6	1.4	97	129*
COc1ccc2nc(SCC(=O)N3CCCCC3)c(C#N)cc2c1	15	-35	-7	1.5	108	131*
Cc1nc(NC(=O)c2ccccc2)sc1-c1csc(Nc2ccc(Cl)cc2)n1	2	-10	28	1.2	86	109
CC(C)N1CCC(N2CCN(CCCn3cccn3)CC2CCO)CC1 (configuration not stated)	-9	-4	6	1.2	99	102
Cn1c(-c2cccs2)nc2ccccc21	48	-49	22	1.4	87	142*
O=C(N/N=C/c1cccc(F)c1)NC1CCCCC1	13	-21	-11	1.4	105	120
CCOc1ccc(-c2nc3ccccc3c(=O)o2)cc1	112	-23	5	6.3*	101	121
COC(=O)CCc1sc(Nc2ccccc2)nc1-c1ccc(OC)cc1	44	-42	-13	0.96	109	138*
Cc1cc(N)n2nc(-c3ccccc3)cc2n1	118	-52	28	5.4*	78	146*
O=C(COC(=O)c1ccc(S(=O)(=O)Nc2ccccc2)cc1)NCCC1=CCCCC1	2	-1	3	0.84	94	100
SMILES	APP 5'UTR act	STAT1 blocker	STAT3 inh	NF-kB expr up	STAT3 activator	STAT1 activator
C/C(CC(=O)NC1CCCC1)=N\NC(=O)Cc1csc(N)n1	5	-10	6	1.2	99	109
CCOCC(=O)Nc1nc2ccccc2s1	24	-32	-12	1.9	113	128
Cc1nc(N)sc1N=Nc1ccc(F)cc1	60	-40	5	1.2	102	136*
CCOc1ccc(OCc2cccc(C(=O)N3CCCCCC3)c2)cc1	113	71*	80*	2.5	33	34
CCOC(=O)c1ccc(NC(=O)/C=C/c2cccs2)cc1	64	-51	10	2.3	95	143*
CCCOc1ccc(-c2cn3ccccc3n2)cc1	109	69*	88*	5.6*	23	36
O=C(CCN1C(=O)c2ccccc2C1=O)Nc1nc2ccccc2s1	.	-14	-10	1.6	109	113
CCCCn1c(=NC(=O)c2ccco2)c(C(=O)OCC)cc2c(=O)n3ccccc3nc21	5	-1	9	0.73	94	101
COC(=O)c1cn(NC(=O)C2CCC(C)CC2)c(=O)c2ccccc12 (configuration not stated)	15	0	2	1	102	100
COc1ccc(S(=O)(=O)N2CCN(Cc3c[nH]c4ccccc34)CC2)cc1	11	-3	-15	1.1	121	103
CCOC(=O)N1N=C(c2ccc(OC)cc2)CC1(O)C(F)(F)F (configuration not stated)	171*	-19	13	3.3	90	116
CCOC(=O)C1CCN(c2ncnc3c2cnn3-c2ccc(Cl)cc2)CC1	-10	10	2	0.83	98	91
O=c1c(Br)c(N2CCCC2)cnn1-c1ccccc1	93	-48	-5	2.7	102	143*
CCOC(=O)Nc1ccc2c(c1)OCO2	27	-17	-16	1.4	114	115
CN1CCN(c2nc(-c3cccs3)cs2)CC1	3	-14	27	1.3	80	111
COc1ccccc1NC(=O)c1oc2ccc(C)cc2c1C	2	-32	-3	2.5	107	129*
CC(=O)c1ccc(NC(=S)NCCCN2CCOCC2)cc1	3	0	5	1.2	102	98
CC(=O)Nc1ccc2nc(NC(=O)CCc3ccccc3)sc2c1	8	-37	-1	1.1	103	134*
Cc1cc(OC(=O)c2ccc(S(=O)(=O)N(C)C)cc2)c([N+](=O)[O-])c(=O)[nH]1	16	-10	-4	1.3	105	110
Cc1ccccc1NC(=O)/C(C#N)=C\c1ccsc1	-1	-2	-35	1.2	127	102
Cc1ccc(SCCOCCN2CCc3ccccc3C2)cc1	7	7	1	0.99	101	94
CSc1nsc(SCC(=O)N2CCCCC2)n1	8	-34	16	2	88	130*
O=C(O)CCN1C(=O)c2ccc(NC(=O)c3ccco3)cc2C1=O	2	-6	9	1.1	95	103
Cc1ccc(O)c(NC(=O)c2noc3c2CCCCC3)c1	212*	-18	-7	9.8*	107	115
COc1ncccc1-c1nnn(-c2ccccc2)n1	158*	-51	.	4.8*	.	149*

Screening data as filed in PubChem BioAssay.
